Results published in the RNAGym collection of RNA variant scans (doi:10.1126/science.aae0568).
This sample holds only a part of the variants without activity.

B1: tRNA (parent)
chain: GUUCCGUUGGCGUAAUGGUAACGCGUCUCCCUCCUAAGGAGAAGACUGCGGGUUCGAGUCCCGUACGGAACG

Variants of: B1
Assay: yeast fitness relative to wild type (ratio to wild type); higher = fitter; tRNA-Arg(CCU), competitive growth, 37 C, YPD
In short: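 Start and end populations of a pooled competition were compared by 100-nucleotide paired-end sequencing of gene amplicons. The Saccharomyces cerevisiae strains carried tRNA-Arg(CCU) gene variants at the native genomic locus, synthesised with a 3% per-site mutation rate at 69 sites, and competed in YPD at 37°C for 24 hours in six parallel replicates. Darwinian fitness relative to wild type was based on the change in genotype frequencies. Genotypes required ≥ 100 starting reads, and estimates < 0.5 were set to 0.5.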
For G44C A69U, the yeast fitness was 0.895. Work on G44C A70C yielded a yeast fitness of 0.927. For G44C A70U, the yeast fitness was 0.959. For G44C C46G C55U, the yeast fitness was ≤ 0.5. G44C C46U C62G gave a yeast fitness of 0.787. With G44C C49G U59A the yeast fitness was ≤ 0.5. In the case of G44C C49G U64A, the yeast fitness is reported as ≤ 0.5. G44C C49U U64G G67A showed a yeast fitness of 0.512. For G44C C60A, the yeast fitness was 0.572. With G44C C60U A70G the yeast fitness was ≤ 0.5. In the case of G44C C62U C66G, the yeast fitness is reported as ≤ 0.5. Work on G44C G48A G58A yielded a yeast fitness of 0.881. G44C G50C A57G A65C gave a yeast fitness of 0.561. Work on G44C G58A yielded a yeast fitness of 1.02. G44C G58C gave a yeast fitness of 0.919. In the case of G44C U47C G58A, the yeast fitness is reported as 0.766. In the case of G44C U54C C60A, the yeast fitness is reported as ≤ 0.5. G44U G58A showed a yeast fitness of 0.946. A45C A65C showed a yeast fitness of 0.683. A45C A65G C66U showed a yeast fitness of 0.679. Variant A45C A70U has a yeast fitness of 0.862. With A45C C46U the yeast fitness was 1.02. For A45C C55U, the yeast fitness was 0.692. In the case of A45C C55U A69C, the yeast fitness is reported as ≤ 0.5. A45C C60G gave a yeast fitness of 0.603. A45C C62U showed a yeast fitness of 0.842. For A45C G48A A70U, the yeast fitness was 0.654. With A45C G50A C62U the yeast fitness was 0.868. For A45C G50C, the yeast fitness was 0.604. Variant A45C G56A has a yeast fitness of 0.977. A45C G56C gave a yeast fitness of 0.64. For A45C G63A A69U, the yeast fitness was 0.793. In the case of A45C G67C, the yeast fitness is reported as 0.639. In the case of A45C G67U, the yeast fitness is reported as 0.874. A45C G68C gave a yeast fitness of 0.839. With A45C U47C U64C A65C the yeast fitness was 0.725. With A45C U54A C66U the yeast fitness was ≤ 0.5. With A45G A57U the yeast fitness was 0.751. A45G A70C gave a yeast fitness of 0.989. For A45G C46U G51C, the yeast fitness was ≤ 0.5. In the case of A45G C46U G51C G67C, the yeast fitness is reported as ≤ 0.5. In the case of A45G C55A G58C, the yeast fitness is reported as 0.537. For A45G C55U A65C, the yeast fitness was ≤ 0.5. In the case of A45G C55U A65G, the yeast fitness is reported as 0.544. In the case of A45G C55U G67A, the yeast fitness is reported as 0.656. For A45G C55U G67A A69G, the yeast fitness was ≤ 0.5. For A45G C61U, the yeast fitness was 1.03. Work on A45G C62A yielded a yeast fitness of 0.8. In the case of A45G C62G, the yeast fitness is reported as 0.832. For A45G C66A, the yeast fitness was 0.581. With A45G G50A the yeast fitness was 0.857. In the case of A45G G50A U54C, the yeast fitness is reported as ≤ 0.5. For A45G G51A, the yeast fitness was 0.716. For A45G G51A U59C, the yeast fitness was ≤ 0.5. Work on A45G G58A yielded a yeast fitness of 1.04. A45G G58A A65U gave a yeast fitness of 0.741. For A45G U47C C62A A65U C66A, the yeast fitness was ≤ 0.5. A45G U47C G48C U59A gave a yeast fitness of 0.576. With A45G U47G the yeast fitness was 0.756. With A45G U53G C66U A69U the yeast fitness was ≤ 0.5. A45G U59C gave a yeast fitness of 1.03. Variant A45U A57G U59C has a yeast fitness of 0.597. Variant A45U A57U has a yeast fitness of 0.744. Work on A45U A65C yielded a yeast fitness of 0.801. In the case of A45U A65C G68A, the yeast fitness is reported as 0.567. A45U A69C gave a yeast fitness of 1.04. Work on A45U A69U yielded a yeast fitness of 1.05. A45U A70C gave a yeast fitness of 0.987. In the case of A45U C46A G51U, the yeast fitness is reported as ≤ 0.5. In the case of A45U C49G, the yeast fitness is reported as 0.872. Variant A45U C49G A70U has a yeast fitness of 0.63. For A45U C55A, the yeast fitness was 0.566. Variant A45U C55G has a yeast fitness of 0.528. In the case of A45U C61A G67A, the yeast fitness is reported as ≤ 0.5. For A45U C62G G63C, the yeast fitness was ≤ 0.5. A45U C66A gave a yeast fitness of 0.649. In the case of A45U C66U, the yeast fitness is reported as 0.979. In the case of A45U G48A C66G, the yeast fitness is reported as ≤ 0.5. Work on A45U G50A U64C yielded a yeast fitness of 0.72. Work on A45U G52A A70U yielded a yeast fitness of 0.574. In the case of A45U G56C G58A A65U, the yeast fitness is reported as 0.5. A45U G63C gave a yeast fitness of 0.542. A45U U47A gave a yeast fitness of 0.786. A45U U47C gave a yeast fitness of 0.995.
